# Data as given in ChEMBL document CHEMBL5724801, “EUbOPEN Chemogenomics Library - Multiplex” (2024).
# Where “and” joins values, the source holds several entries; their conditions need not be identical. Equal entries are not always repeated.
# Test system: Fibroblast
# Assay: Multiplex assay against human fibroblast
# Assay type: toxicity, cell-based
# Settings: 12 h, 1 µM, compound concentration 1 uM
# In short: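 Live cells were stained at seeding with Hoechst33342, BioTracker Green Microtubule Cytoskeleton Dye, MitoTracker Red and Annexin V Alexa Fluor 680. Following compound addition, they were imaged on a CQ1 microscope at 37°C and 5% CO2 and gated by CellPathfinder machine learning into Hoechst high-intensity objects or normal cells, with normal cells split into healthy, pyknosed or fragmented nuclei and pyknosed cells into mitotic or apoptotic. Tubulin, mitochondrial-mass and membrane-permeability phenotypes are per cents of healthy-nucleus cells.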
Compound,Population Apoptotic (%),Population Fragmented Nuclei (%),Population Healthy Nuclei (%),Population Hoechst High Intensity Objects (%),Population Membrane Permeable-Phenotype (%),Population Mitochondria Different-Phenotype (%),Population Mitotic Cells (%),Population Normal (%),Population Pyknosed Nuclei (%),Population Tubulin-Different-Phenotype (%)
CC(C)(O)C(=O)N1CCN(c2ccc(C(F)(F)F)c(C3=C(c4c[nH]c5ccccc45)C(=O)NC3=O)c2)CC1,41% and 32%,14% and 30%,68% and 46%,2% and 5%,0% and 5%,9% and 5%,58% and 67%,97% and 94%,17% and 22%,30% and 56%
O=C1c2c(Br)c(Br)c(Br)c(Br)c2C(=O)N1c1ncc[nH]1,13.21% and 28%,9.34% and 7.04%,61.54% and 81.22%,0%,4.46% and 1.16%,9.82% and 9.25%,86.79% and 72%,100%,29.12% and 11.74%,16.96% and 14.45%
CCCOc1ccc2[nH]cc(C3=CCNCC3)c2n1.Cl,42% and 48%,13% and 25%,71% and 52%,2% and 0%,0% and 8%,6% and 2%,57% and 51%,97% and 99%,15% and 21%,27% and 47%
CCNC1(C(N)=O)CCN(c2ncnc3c2nc(-c2ccccc2Cl)n3-c2ccc(Cl)cc2)CC1 [OTENABANT],26% and 37%,19% and 25%,63% and 48%,6% and 2%,1% and 6%,7% and 10%,73% and 62%,93% and 97%,17% and 26%,44% and 50%

# Same assay, conditions: 12 h, 1 µM, compound concentration 1 uM
row,Compound,Total Cell Count
1,CC(C)(O)C(=O)N1CCN(c2ccc(C(F)(F)F)c(C3=C(c4c[nH]c5ccccc45)C(=O)NC3=O)c2)CC1,144 and 170
2,O=C1c2c(Br)c(Br)c(Br)c(Br)c2C(=O)N1c1ncc[nH]1,182 and 213
3,CCCOc1ccc2[nH]cc(C3=CCNCC3)c2n1.Cl,143 and 137
4,CCNC1(C(N)=O)CCN(c2ncnc3c2nc(-c2ccccc2Cl)n3-c2ccc(Cl)cc2)CC1 [OTENABANT],161 and 156

# Same assay, conditions: 12 h, 10 µM, compound concentration 10 uM
Compound,Population Apoptotic (%),Population Fragmented Nuclei (%),Population Healthy Nuclei (%),Population Hoechst High Intensity Objects (%),Population Mitochondria Different-Phenotype (%),Population Mitotic Cells (%),Population Normal (%),Population Pyknosed Nuclei (%),Population Tubulin-Different-Phenotype (%),Total Cell Count
CC(C)(O)C(=O)N1CCN(c2ccc(C(F)(F)F)c(C3=C(c4c[nH]c5ccccc45)C(=O)NC3=O)c2)CC1,33% and 35%,17% and 26%,50% and 31%,4% and 6%,25% and 10%,66% and 64%,96% and 93%,32% and 42%,83% and 90%,125 and 137
O=C1c2c(Br)c(Br)c(Br)c(Br)c2C(=O)N1c1ncc[nH]1,10.81% and 15.56%,9.5% and 3.32%,69.83% and 75.36%,0%,,89.19% and 84.44%,100%,20.67% and 21.33%,10.4% and 27.67%,179 and 211
CCCOc1ccc2[nH]cc(C3=CCNCC3)c2n1.Cl,70% and 40%,16% and 31%,70% and 48%,4% and 2%,12% and 10%,29% and 60%,95% and 97%,13% and 20%,41% and 59%,133 and 125
CCNC1(C(N)=O)CCN(c2ncnc3c2nc(-c2ccccc2Cl)n3-c2ccc(Cl)cc2)CC1 [OTENABANT],57% and 40%,22% and 30%,64% and 48%,4% and 3%,16% and 18%,42% and 59%,95% and 96%,12% and 21%,90% and 87%,170 and 216

# Same assay, conditions: 12 h, 10 µM, compound concentration 10 uM
row,Compound,Population Membrane Permeable-Phenotype (%)
1,O=C1c2c(Br)c(Br)c(Br)c(Br)c2C(=O)N1c1ncc[nH]1,6.4% and 1.89%
2,CCCOc1ccc2[nH]cc(C3=CCNCC3)c2n1.Cl,0% and 1%
3,CCNC1(C(N)=O)CCN(c2ncnc3c2nc(-c2ccccc2Cl)n3-c2ccc(Cl)cc2)CC1 [OTENABANT],0% and 12%

# Same assay, conditions: 24 h, 1 µM, compound concentration 1 uM
Compound,Population Apoptotic (%),Population Fragmented Nuclei (%),Population Healthy Nuclei (%),Population Hoechst High Intensity Objects (%),Population Membrane Permeable-Phenotype (%),Population Mitochondria Different-Phenotype (%),Population Mitotic Cells (%),Population Normal (%),Population Pyknosed Nuclei (%),Population Tubulin-Different-Phenotype (%)
CC(C)(O)C(=O)N1CCN(c2ccc(C(F)(F)F)c(C3=C(c4c[nH]c5ccccc45)C(=O)NC3=O)c2)CC1,50% and 31%,22% and 31%,61% and 45%,1% and 8%,0% and 2%,3% and 8%,50% and 68%,98% and 91%,16% and 23%,40% and 58%
O=C1c2c(Br)c(Br)c(Br)c(Br)c2C(=O)N1c1ncc[nH]1,,11.34% and 5.44%,70.62% and 82.01%,0%,5.84% and 4.08%,7.3% and 2.55%,91.43% and 60%,100%,18.04% and 12.55%,16.06% and 11.73%
CCCOc1ccc2[nH]cc(C3=CCNCC3)c2n1.Cl,57% and 38%,14% and 28%,76% and 52%,2% and 0%,0% and 5%,6% and 5%,42% and 61%,97% and 100%,9% and 18%,20% and 40%
CCNC1(C(N)=O)CCN(c2ncnc3c2nc(-c2ccccc2Cl)n3-c2ccc(Cl)cc2)CC1 [OTENABANT],26% and 34%,17% and 27%,66% and 43%,4% and 5%,0% and 9%,8% and 14%,73% and 65%,95% and 94%,15% and 29%,44% and 57%

# Same assay, conditions: 24 h, 1 µM, compound concentration 1 uM
row,Compound,Total Cell Count
1,CC(C)(O)C(=O)N1CCN(c2ccc(C(F)(F)F)c(C3=C(c4c[nH]c5ccccc45)C(=O)NC3=O)c2)CC1,161 and 176
2,O=C1c2c(Br)c(Br)c(Br)c(Br)c2C(=O)N1c1ncc[nH]1,194 and 239
3,CCCOc1ccc2[nH]cc(C3=CCNCC3)c2n1.Cl,155 and 140
4,CCNC1(C(N)=O)CCN(c2ncnc3c2nc(-c2ccccc2Cl)n3-c2ccc(Cl)cc2)CC1 [OTENABANT],154 and 155

# Same assay, conditions: 24 h, 10 µM, compound concentration 10 uM
Compound,Population Apoptotic (%),Population Fragmented Nuclei (%),Population Healthy Nuclei (%),Population Hoechst High Intensity Objects (%),Population Membrane Permeable-Phenotype (%),Population Mitochondria Different-Phenotype (%),Population Mitotic Cells (%),Population Normal (%),Population Pyknosed Nuclei (%),Population Tubulin-Different-Phenotype (%)
CC(C)(O)C(=O)N1CCN(c2ccc(C(F)(F)F)c(C3=C(c4c[nH]c5ccccc45)C(=O)NC3=O)c2)CC1,26% and 36%,24% and 27%,40% and 33%,7% and 3%,2% and 6%,30% and 20%,73% and 63%,92% and 96%,34% and 39%,79% and 90%
O=C1c2c(Br)c(Br)c(Br)c(Br)c2C(=O)N1c1ncc[nH]1,11.11% and 20%,13.13% and 3.29%,73.23% and 84.98%,0%,3.45% and 5.52%,4.14% and 7.18%,88.89% and 80%,100%,13.64% and 11.74%,11.72% and 23.2%
CCCOc1ccc2[nH]cc(C3=CCNCC3)c2n1.Cl,61% and 50%,23% and 20%,64% and 68%,1% and 2%,0% and 4%,12% and 8%,38% and 50%,98% and 97%,11%,36% and 61%
CCNC1(C(N)=O)CCN(c2ncnc3c2nc(-c2ccccc2Cl)n3-c2ccc(Cl)cc2)CC1 [OTENABANT],54%,22% and 37%,64% and 48%,2% and 5%,0% and 7%,37% and 30%,45%,97% and 94%,12% and 13%,96% and 88%

# Same assay, conditions: 24 h, 10 µM, compound concentration 10 uM
row,Compound,Total Cell Count
1,CC(C)(O)C(=O)N1CCN(c2ccc(C(F)(F)F)c(C3=C(c4c[nH]c5ccccc45)C(=O)NC3=O)c2)CC1,131 and 138
2,O=C1c2c(Br)c(Br)c(Br)c(Br)c2C(=O)N1c1ncc[nH]1,198 and 213
3,CCCOc1ccc2[nH]cc(C3=CCNCC3)c2n1.Cl,159 and 107
4,CCNC1(C(N)=O)CCN(c2ncnc3c2nc(-c2ccccc2Cl)n3-c2ccc(Cl)cc2)CC1 [OTENABANT],174 and 235

# Same assay, conditions: 48 h, 1 µM, compound concentration 1 uM
Compound,Population Apoptotic (%),Population Fragmented Nuclei (%),Population Healthy Nuclei (%),Population Hoechst High Intensity Objects (%),Population Membrane Permeable-Phenotype (%),Population Mitochondria Different-Phenotype (%),Population Mitotic Cells (%),Population Normal (%),Population Pyknosed Nuclei (%),Population Tubulin-Different-Phenotype (%)
CC(C)(O)C(=O)N1CCN(c2ccc(C(F)(F)F)c(C3=C(c4c[nH]c5ccccc45)C(=O)NC3=O)c2)CC1,64% and 41%,21% and 33%,61% and 37%,5% and 7%,0% and 1%,12% and 15%,36% and 58%,94% and 92%,17% and 28%,38% and 67%
O=C1c2c(Br)c(Br)c(Br)c(Br)c2C(=O)N1c1ncc[nH]1,,10% and 10.04%,84.21% and 84.56%,0%,0.62% and 1.83%,,63.64% and 92.86%,100%,5.79% and 5.41%,6.88% and 17.81%
CCCOc1ccc2[nH]cc(C3=CCNCC3)c2n1.Cl,69% and 64%,17% and 36%,74% and 53%,2% and 4%,0% and 5%,5% and 2%,30% and 35%,97% and 95%,8% and 9%,23% and 40%
CCNC1(C(N)=O)CCN(c2ncnc3c2nc(-c2ccccc2Cl)n3-c2ccc(Cl)cc2)CC1 [OTENABANT],68% and 59%,18% and 33%,69% and 42%,8% and 5%,0% and 13%,,31% and 40%,91% and 94%,12% and 23%,41% and 72%

# Same assay, conditions: 48 h, 1 µM, compound concentration 1 uM
row,Compound,Total Cell Count
1,CC(C)(O)C(=O)N1CCN(c2ccc(C(F)(F)F)c(C3=C(c4c[nH]c5ccccc45)C(=O)NC3=O)c2)CC1,155 and 165
2,O=C1c2c(Br)c(Br)c(Br)c(Br)c2C(=O)N1c1ncc[nH]1,190 and 259
3,CCCOc1ccc2[nH]cc(C3=CCNCC3)c2n1.Cl,162 and 147
4,CCNC1(C(N)=O)CCN(c2ncnc3c2nc(-c2ccccc2Cl)n3-c2ccc(Cl)cc2)CC1 [OTENABANT],167 and 143

# Same assay, conditions: 48 h, 10 µM, compound concentration 10 uM
Compound,Population Apoptotic (%),Population Fragmented Nuclei (%),Population Healthy Nuclei (%),Population Hoechst High Intensity Objects (%),Population Membrane Permeable-Phenotype (%),Population Mitochondria Different-Phenotype (%),Population Mitotic Cells (%),Population Normal (%),Population Pyknosed Nuclei (%),Population Tubulin-Different-Phenotype (%)
CC(C)(O)C(=O)N1CCN(c2ccc(C(F)(F)F)c(C3=C(c4c[nH]c5ccccc45)C(=O)NC3=O)c2)CC1,54%,33% and 35%,27% and 25%,12% and 6%,0% and 10%,53% and 30%,45%,87% and 93%,38% and 40%,93% and 83%
O=C1c2c(Br)c(Br)c(Br)c(Br)c2C(=O)N1c1ncc[nH]1,,12.8% and 3.12%,85.31% and 89.29%,0%,1.11% and 2%,,,100%,1.9% and 7.59%,
CCCOc1ccc2[nH]cc(C3=CCNCC3)c2n1.Cl,73% and 60%,21% and 32%,65% and 62%,2% and 5%,0% and 4%,9% and 13%,26% and 40%,97% and 94%,13% and 4%,45% and 44%
CCNC1(C(N)=O)CCN(c2ncnc3c2nc(-c2ccccc2Cl)n3-c2ccc(Cl)cc2)CC1 [OTENABANT],78% and 61%,30% and 46%,61% and 47%,8% and 2%,0% and 7%,49% and 26%,21% and 38%,91% and 97%,8% and 6%,92% and 89%

# Same assay, conditions: 48 h, 10 µM, compound concentration 10 uM
row,Compound,Total Cell Count
1,CC(C)(O)C(=O)N1CCN(c2ccc(C(F)(F)F)c(C3=C(c4c[nH]c5ccccc45)C(=O)NC3=O)c2)CC1,123 and 129
2,O=C1c2c(Br)c(Br)c(Br)c(Br)c2C(=O)N1c1ncc[nH]1,211 and 224
3,CCCOc1ccc2[nH]cc(C3=CCNCC3)c2n1.Cl,150 and 116
4,CCNC1(C(N)=O)CCN(c2ncnc3c2nc(-c2ccccc2Cl)n3-c2ccc(Cl)cc2)CC1 [OTENABANT],187 and 299
